Source: ChEMBL document CHEMBL1921730, “The anti-malarial activity of bivalent imidazolium salts” (Bioorg Med Chem, 2011)
Active and inactive are the calls of the source. The calls are words filed in the database; no cut-off is given here.

Assays:
[1] = test system: Plasmodium falciparum; assay: Antiplasmodial activity against Plasmodium falciparum assessed as inhibition of parasite LDH activity after 72 hrs; type: functional, organism-based
In short: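 P. falciparum ItG grown in O+ human erythrocytes in RPMI-1640 with 10% human serum and 50 µM hypoxanthine. DMSO stocks (10 mg/mL) diluted two-fold serially; culture at 2% hematocrit and 2% parasitemia incubated 72 h at 37 °C under 95% N₂/3% CO₂/2% O₂. pLDH assay read at 595 nm after 1 h; IC50 by non-linear regression, mean ± SEM, n = 4; chloroquine positive control.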

[2] = test system: CHO; assay: Cytotoxicity against CHO cells after 48 hrs by MTT assay; type: cell-based; details: Cricetulus griseus
In short: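 CHO cells grown in RPMI-1640 with 10% fetal calf serum, 25 mM HEPES and gentamicin, to 50% confluency, then given two-fold gradients from 10 mg/mL DMSO stocks; DMSO-only control. After 48 h, MTT (10 mg/mL) was added for 30 min, then DMSO; absorbance read at 650 nm. IC50 by non-linear regression of sigmoidal dose-response curves; four determinations, mean ± SEM.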

[3] = Ratio of IC50 for CHO cells to IC50 for Plasmodium falciparum
[4] = test system: Plasmodium berghei; assay: Antiplasmodial activity against Plasmodium berghei infected in BALB/c mouse assessed as delay in onset of parasitemia at 60 ug/day infused once daily for 3 days by Giemsa staining relative to control; type: functional, organism-based
In short: (§1)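 Female Balb/c mice, 6–8 weeks old, infected with 10⁶ P. berghei on Day 0 and followed by Giemsa-stained blood films until parasites appeared. Then infused once daily for three days with 0.5 mL RPMI-1640 or compound in RPMI-1640; vehicle control 1% (v/v) DMSO in RPMI-1640; chloroquine 15 mg/kg/day as positive control. Parasitemia by Giemsa films; five mice per group.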

[5] = test system: Plasmodium falciparum; assay: Antiplasmodial activity against Plasmodium falciparum assessed as inhibition of merozoite invasion of RBCs at 20 uM after 48 hrs by SYBR green 1 fluorescence-based flow cytometry; type: functional, organism-based
In short: (§2)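 Sorbitol-synchronized ring-stage P. falciparum set to 5% parasitemia and 0.5% hematocrit, then treated for 48 h. An equal volume of RPMI-1640 with 0.2 µL/mL stock SYBR-Green was added for 1 h in the dark before flow cytometry (~200,000 events). Quadrant counts of parasitized, non-parasitized and small DNA-containing events were taken relative to total erythrocytes.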

[6] = test system: Plasmodium falciparum; assay: Antiplasmodial activity against Plasmodium falciparum assessed as inhibition of parasite adherence to RBCs at 20 uM after 48 hrs by microscopic analysis; type: functional, organism-based
[7] = test system: Plasmodium berghei; assay: Antiplasmodial activity against Plasmodium berghei […] by SYBR green 1 assay; type: functional, organism-based
In short: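 P. berghei blood from an infected mouse (5% parasitemia) obtained by cardiac puncture and washed 3 times in RPMI. Plated at 2% hematocrit in a two-fold compound gradient. Wells agitated at 24 h to release merozoites, then incubated a further 24 h. SYBR-Green I fluorescence read-out; IC50 from four independent determinations, mean ± SEM.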

[8] = test system: Plasmodium falciparum; assay: Antiplasmodial activity against Plasmodium falciparum 3D7 assessed as reduction in parasitemia at 83 nM measured between day 1 and day 2 relative to control; type: functional, organism-based
In short: (§3)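 P. falciparum 3D7 cultures synchronized at mature stage on Percoll one day before the start. Set to 1% hematocrit and 2% parasitemia, treated with 40 nM or 83 nM compound, and sampled every 24 h for 4 days. Parasitemia counted on Giemsa-stained smears. Controls: uninfected RBCs, untreated cultures, sulfated β-cyclodextrin sodium salt and chloroquine.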

[9] = test system: Plasmodium berghei; assay: Antiplasmodial activity against Plasmodium berghei infected in BALB/c mouse assessed as reduction in parasitemia at 15 mg/kg infused once daily for 4 days measured after 4 days by YOYO-1 staining based flow cytometry relative to control; set-up: scale not given: the % may be the effect or the level left
[10] = test system: Plasmodium berghei; assay: Antiplasmodial activity against Plasmodium berghei infected in BALB/c mouse assessed as delay in onset of parasitemia infused once daily for 3 days by Giemsa staining relative to control
[11] = test system: Plasmodium berghei; assay: Antiplasmodial activity against Plasmodium berghei infected in BALB/c mouse assessed as delay in onset of parasitemia at 75 ug/day infused once daily for 3 days by Giemsa staining relative to control; type: functional, organism-based; in short: as §1
[12] = test system: Plasmodium falciparum; assay: Antiplasmodial activity against Plasmodium falciparum 3D7 assessed as reduction in parasitemia at 40 nM measured between day 1 and day 2 relative to control; type: functional, organism-based; in short: as §3
[13] = test system: Plasmodium falciparum; assay: Antiplasmodial activity against Plasmodium falciparum assessed as inhibition of merozoite invasion of RBCs at 0.2 mg/ml after 48 hrs by SYBR green 1 fluorescence-based flow cytometry; type: functional, organism-based; in short: as §2
[14] = test system: Plasmodium falciparum; assay: Antiplasmodial activity against Plasmodium falciparum 3D7 assessed as reduction in parasitemia measured between day 1 and day 2 relative to control; type: functional, organism-based; in short: as §3
[15] = test system: Plasmodium falciparum; assay: Antiplasmodial activity against Plasmodium falciparum assessed as inhibition of merozoite invasion of RBCs at 1 uM after 48 hrs by SYBR green 1 fluorescence-based flow cytometry; type: functional, organism-based; in short: as §2

SMILES	IC50 [1] [µM]	IC50 [2] [µM]	Ratio IC50 [3]	also measured
Cl.Cl.c1cn(CCCOc2ccc(OCCCn3ccnc3)cc2)cn1	4.9	50	10	
Cl.Cl.c1cn(CCCCCCCCCCCCCCCn2ccnc2)cn1	0.93	2.8	3	
C[n+]1ccn(-c2ccc(-n3cc[n+](C)c3)cc2)c1.[I-].[I-]	11.2		28	
c1cn(CCCCCCCCCCCCCCCCn2ccnc2)cn1	0.65	1.3	2	
c1cn(-c2ccc(-c3ccc(-n4ccnc4)cc3)cc2)cn1	3.1	27	9	
C[n+]1ccn(CCCCCCCCCCCCCCCn2cc[n+](C)c2)c1.[I-].[I-]	0.002	1.2	600	
Cl.Cl.c1cn(CCCCCCCCCCCCn2ccnc2)cn1	4.1	1.4	0.3	
C[n+]1ccn(-c2ccc(-c3ccc(-n4cc[n+](C)c4)cc3)cc2)c1.[I-].[I-]	0.009	9	1000	
Cl.Cl.c1cn(CCCCCCCCCCCCCCn2ccnc2)cn1	1.6	4.4	2.8	
Cl.Cl.c1cn(CCCCn2ccnc2)cn1	1070	1900	1.8	
c1cn(CCCCCCCCCCCCCCCCCCCCn2ccnc2)cn1	2.5	8	3.2	
Cl.Cl.c1ncn(CCCCCCCCCCCCn2cncn2)n1	19	11.7	0.6	
c1cn(-c2ccc(-n3ccnc3)cc2)cn1	93	1110	12	
c1cn(Cc2ccc(-c3ccc(Cn4ccnc4)cc3)cc2)cn1	1.7	65	38	
C[n+]1ccn(CCCCCCCCCCCCCn2cc[n+](C)c2)c1.[I-].[I-]	0.007	51	7286	Activity [4]: Active
C[n+]1ccn(CCCCCCCCCCCCn2cc[n+](C)c2)c1.[I-].[I-]	0.006	26	4333	inhibition [5]: inactive; inhibition [6]: Active
Cl.Cl.c1cn(CCCCCCCCn2ccnc2)cn1	6	140	23	
CC[n+]1ccn(CCCCCCCCCCCCn2cc[n+](CC)c2)c1.[I-].[I-]	0.012	34	2833	IC50 [7]: 0.12 µM
C[n+]1ccn(CCCOc2ccc(OCCCn3cc[n+](C)c3)cc2)c1.[I-].[I-]	0.045		2511	IC50 [7]: 0.046 µM
C[n+]1ccn(CCCCCCCCCCCCCCCCn2cc[n+](C)c2)c1.[I-].[I-]	0.0005	2.7	5400	
C[n+]1ccn(CCCCCCn2cc[n+](C)c2)c1.[I-].[I-]	2.6		56	

SMILES	IC50 [1] [µM]	IC50 [2] [µM]	Ratio IC50 [3]	also measured
C[n+]1ccn(Cc2ccc(-c3ccc(Cn4cc[n+](C)c4)cc3)cc2)c1.[I-].[I-]	0.18		694	
C[n+]1cnn(CCCCCCCCCCCCn2c[n+](C)cn2)c1.[I-].[I-]	0.008	52	6500	Activity [8]: Active; inhibition [5]: inactive; inhibition [6]: Active; Activity [9]: 75%; Activity [10]: 50%; Activity [11]: Active; Activity [12]: inactive
C[n+]1cn(-c2ccc(-c3ccc(-n4c[n+](C)c5ccccc54)cc3)cc2)c2ccccc21.[I-].[I-]	0.07	98	1400	
C[n+]1ccn(CCCCCCCCCCCCCCn2cc[n+](C)c2)c1.[I-].[I-]	0.0032	11	3438	
C[n+]1ccn(CCCCCCCCn2cc[n+](C)c2)c1.[I-].[I-]	4.7		96	
C[n+]1ccn(CCCCCCCCCCCn2cc[n+](C)c2)c1.[I-].[I-]	0.0061	42	6885	IC50 [7]: 0.05 µM
CCC[n+]1ccn(CCCCCCCCCCCCn2cc[n+](CCC)c2)c1.[I-].[I-]	0.0008	78	97500	
c1cn(CCCCCCCCCCCCCCCCCCn2ccnc2)cn1	0.4	1.2	3	
Cl.Cl.c1cn(CCCCCCCCCCn2ccnc2)cn1	9.2	15	1.6	
C[n+]1ccn(CCCCn2cc[n+](C)c2)c1.[I-].[I-]	67		1.8	
Cl.Cl.c1cn(CCCCCCCCCCCCCn2ccnc2)cn1	0.56	3	5.4	
C[n+]1ccn(CCCCCCCCCCCCCCCCCCn2cc[n+](C)c2)c1.[I-].[I-]	0.0009	1.4	1556	
O=S(=O)(O)OC[C@H]1O[C@@H]2O[C@H]3[C@H](O)[C@@H](O)[C@@H](O[C@H]4[C@H](O)[C@@H](O)[C@@H](O[C@H]5[C@H](O)[C@@H](O)[C@@H](O[C@H]6[C@H](O)[C@@H](O)[C@@H](O[C@H]7[C@H](O)[C@@H](O)[C@@H](O[C@H]8[C@H](O)[C@@H](O)[C@@H](O[C@H]1[C@H](O)[C@H]2O)O[C@@H]8COS(=O)(=O)O)O[C@@H]7COS(=O)(=O)O)O[C@@H]6COS(=O)(=O)O)O[C@@H]5COS(=O)(=O)O)O[C@@H]4COS(=O)(=O)O)O[C@@H]3COS(=O)(=O)O				inhibition [13]: Active; Activity [14]: Active
C[n+]1ccn(CCCCCCCCCCn2cc[n+](C)c2)c1.[I-].[I-]	0.082	57	695	
C[n+]1ccn(CCCCCCCCCCCCCCCCCCCCn2cc[n+](C)c2)c1.[I-].[I-]	0.0021	1.4	667	
c1cn(CCCCCCCCCCCn2ccnc2)cn1	1.9	20	11	
O=[N+]([O-])c1ccc(C[n+]2ccn(-c3ccc(-c4ccc(-n5cc[n+](Cc6ccc([N+](=O)[O-])cc6)c5)cc4)cc3)c2)cc1.[Br-].[Br-]	0.023	14	609	
CCN(CC)CCCC(C)Nc1ccnc2cc(Cl)ccc12 (stereo unspecified)				inhibition [15]: Active; Activity [14]: Active
[Br-].[Br-].c1ccc(C[n+]2ccn(-c3ccc(-c4ccc(-n5cc[n+](Cc6ccccc6)c5)cc4)cc3)c2)cc1	0.022	12.1	550	
O=C(Cn1cc[n+](CC(=O)c2ccc(Cl)cc2)c1)c1ccc(Cl)cc1				inhibition [5]: inactive; inhibition [6]: Active; IC50 [7]: 4.2 µM
Cl.Cl.c1cn(CCCCCCn2ccnc2)cn1	90	899	10	
